This is a sample that favours compounds with a hit; in the whole collection about 5.3% have one here.
Calb FLC = affects C. albicans growth with fluconazole. C. albicans CaCi-2 (fluconazole-resistant clinical isolate) + fluconazole, Alamar Blue growth, 48 h. growth inhibition, % (test concentration not listed). 300,000 compounds, 0.57% hits. AID 1979;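 active = growth inhibition above about 58% in most replicates, limit read from the data, passing the limit was not always enough; inconclusive = exactly half the replicates above a set limit; inactive = most replicates below a set limit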;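 also: all wells also contain fluconazole at 8 µg/ml as a sub-toxic cotreatment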
NLRP3 yeast inh = inhibitors of NALP3 inflammasome in yeast; Yeast reconstituted NLRP3/ASC/caspase-1, beta-gal luminescence, 24 h; inhibition, % at 10 µM; 330,000 compounds, 0.39% hits; AID 2825;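 active = inhibition of 50% or more; inactive = inhibition below 50%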
CSC inhib = blocks cancer stem cells; cancer stem cell-like cells viability, luminescence; inhibition, % at 7.5 µM; 300,000 compounds, 1.1% hits; in the data active = inhibition above about 75%; inconclusive = no clear call, values can overlap the other calls; tested in HMLE shEcad cells
Mdm2 MdmX PPI = disrupts the human Mdm2-MdmX interaction; O15151+Q00987; SaOS-2 split-luciferase Mdm2/MdmX complementation, luminescence; inhibition, % at 8 µM; 330,000 compounds, 3% hits; AID 485346;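 active = inhibition of at least 50% at 8 µM in the primary screen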
T cruzi inh = T. cruzi replication inhibition; T. cruzi beta-gal in NIH3T3, luminescence, 90 h; AID 1885; 300,000 compounds, 1.4% hits; inhibition, % (concentration not given with the values);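 active = mean inhibition across valid replicates above about 55%, limit read from the data; inconclusive = mean below that limit but half or more replicates reach it; inactive = mean below it, under half of replicates reach it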;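 also: signal also drops with host cell toxicity which is not excluded here; higher percent means less beta-gal luminescence so fewer parasites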
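compound dosing = single 50 nL compound addition per well in DMSO | material = NIH/3T3 host cells with β-galactosidase reporter T. cruzi | input = 5,000 host fibroblasts per well | timing = ≥90 h infection period, 3 h prior cell attachment | read-out basis = percent inhibition of parasite-derived β-gal signal | detection = GalScreen β-gal luminescence, detergent lysis, 60 min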
Beta apoptosis = beta cell apoptosis inhibition. 300,000 compounds, 0.8% hits. INS-1E cytokine-induced death, ATP luminescence, 48 h; percent of positive-control rescue, neutral wells zero. protection from apoptosis, % (test concentration not listed). AID 435005;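 active = Every replicate reaches about 75%, or at least half do and their mean reaches it too, limit read from the data; inconclusive = At least half of replicates reach the limit but their mean does not; inactive = Under half of replicates reach the limit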;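 also: higher means more ATP so stronger rescue from cytokine killing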
Each line names hits and unclear results; the compound was inactive in the other large screens.

CCOc1cc(N2CCOCC2)c(OCC)cc1NC(=O)c1nc2nc(C)cc(C)n2n1	Calb FLC 100.8
COc1ccc(Nc2nc(N3CCCC3)c3ccccc3n2)cc1	Beta apoptosis 81
COc1ccc(C(=O)N=c2nc3ccccn3s2)cc1	none
CC(C)(O)C#Cc1ccc(CN2CCCC(CO)(Cc3cccc(Cl)c3)C2)cc1 (configuration not stated)	T cruzi inh 58
COCc1cc(C)nc(OCC(=O)N/N=C/c2ccco2)c1C#N	none (no result: CSC inhib, Beta apoptosis)
COc1cc(OC)c2c(c1)S(=O)(=O)C(c1ccccc1)=C2N	none
Cc1ccccc1S(=O)(=O)Cc1ccc(C(=O)NCCN2CCN(Cc3ccccc3)CC2)o1	T cruzi inh 61
O=C(CCNc1ccc(F)cc1)c1cc2ccccc2o1	T cruzi inh 73
COc1ccc(C(=O)Nc2nnc(-c3ccco3)s2)cc1	none
N#CC(=C=[N-])/C=C(\C(=O)c1ccccc1)[n+]1ccccc1	none
COC(=O)c1ccc(NC(=O)c2cc(-c3ccncc3)nc3ccccc23)cc1	none (no result: Calb FLC, CSC inhib, T cruzi inh)
O=C(CSC(=S)N1CCOCC1)Nc1nc(=O)c2ccccc2s1	Calb FLC 51.9, T cruzi inh inconclusive
CCOC(=O)C1CCN(CCC(=O)Nc2ccc(F)cc2)CC1	Calb FLC 107
Cc1cccc(/C(N)=N/OC(=O)c2ccc(Br)o2)c1	none
O=C(COc1ccccc1F)OCC(=O)N1CCc2ccccc21	none (no result: Calb FLC, CSC inhib, T cruzi inh, Beta apoptosis)
C=CCOc1nc2c(c(=O)n(C)c(=O)n2C)n1Cc1ccccc1	none
Cc1cc2oc(=O)cc(CN3CCN(S(=O)(=O)/C=C/c4ccccc4)CC3)c2cc1C	T cruzi inh 66
CC(C)(C)c1cc(NCCCn2ccnc2)n2ncc(-c3ccccc3)c2n1	Beta apoptosis 114
Cc1cccc(OCCC(=O)NCC(c2ccccc2)N(C)C)c1 (configuration not stated)	none
COC(=O)c1ccccc1NC(=O)c1cccc(COc2ccccc2Cl)c1	none
CCn1c2ccccc2c2cc(CN3CCN(Cc4cc(OC)ccc4O)CC3)ccc21	T cruzi inh 72 (no result: CSC inhib)
O=C(CSc1nnc(-c2c[nH]c3ccccc23)o1)N(Cc1ccccc1)c1ccc(F)cc1	T cruzi inh 55
Cc1ccc(NC(=S)Nn2cnnc2)c(C)c1	Calb FLC 82
COc1ccc(-c2csc(NC(=S)NC(=O)/C=C/c3ccco3)n2)cc1OC	CSC inhib 79 (no result: NLRP3 yeast inh, Mdm2 MdmX PPI)
Cc1ccc(-c2nnc(SCC(=O)N3CC(C)CC(C)C3)o2)cc1C (configuration not stated)	none
CCCCn1c(SCC(=O)Nc2ccccc2C(F)(F)F)nc2ccsc2c1=O	none
O=c1[nH]c(SCc2ccccc2Cl)nc2c1CCC2	none
CCOC(=O)c1ccc(N2CCN(c3ccccc3F)CC2)c(NC(=O)Nc2cccc(OC)c2)c1	T cruzi inh 70
CCN1CCN(CCCOc2ccc(Cl)cc2Br)CC1	T cruzi inh 57
O=C(c1ccc(C(F)(F)F)cc1)N1CCC(=O)N(C(COCc2ccccc2)Cc2ccccc2)CC1 (configuration not stated)	none
COc1cc(NC(=S)N2CCN(S(C)(=O)=O)CC2)cc(OC)c1	none (no result: T cruzi inh)
Cc1nc2c(S(=O)(=O)c3ccccc3)cnn2c(C)c1C	none
CC(C)(C)CC(=O)NCc1cccs1	none
CCNc1nc(N)nc(-c2cc(Cl)ccc2O)n1	Calb FLC 80
O=C(NC(O)C(=O)c1ccccc1)c1ccccn1 (configuration not stated)	none (no result: CSC inhib)
Cc1csc(NC(=O)c2cccn2C)n1	none (no result: CSC inhib, Beta apoptosis)
COc1cc(/C=C2\SC(=S)N(CC(=O)O)C2=O)ccc1OC(=O)c1ccco1	none
Cc1cc(C)c2c(N)c3cccc(C)c3nc2n1	T cruzi inh 58, Beta apoptosis 98 (no result: NLRP3 yeast inh, Mdm2 MdmX PPI)
O=C(/C=C/c1ccco1)Nc1nc(-c2ccccn2)cs1	Calb FLC inconclusive, T cruzi inh 60
O=C(O)C1CCCN1S(=O)(=O)c1ccc(Cl)cc1 (configuration not stated)	none
Cn1cccc1C(=O)Nc1nc(-c2ccccn2)cs1	Calb FLC inconclusive, T cruzi inh 66
COc1ccc(CN(C)C(=O)Cc2c[nH]c3ccccc23)cc1	none
CCC(=O)Nc1nnc(CCc2ccccc2)s1	none
O=[N+]([O-])c1ccc(O)c(C=Nc2ccc3oc(Cc4ccc(Cl)cc4)nc3c2)c1	none
C/C(=N\NC(=O)C1CCCN(S(=O)(=O)c2ccccc2)C1)c1ccncc1 (configuration not stated)	none (no result: CSC inhib)
CCCCCC(=O)NNC(=S)NC(=O)c1cccc([N+](=O)[O-])c1	Calb FLC 85
Cc1ccc(-c2nc(N/N=C/c3cccnc3)c3ccccc3n2)cc1	Beta apoptosis 76
CCOC(=O)C1CCCN(c2cc(C)nc3cc(-c4ccc(F)cc4)nn23)C1 (configuration not stated)	Calb FLC 104
c1ccc2c(c1)CCN(c1ncnc3c1[nH]c1ccccc13)C2	Calb FLC 92
C=C[C@]1(C)C[C@H]1[C@H](NP(=O)(c1ccccc1)c1ccccc1)c1ccccc1	none (no result: Calb FLC, T cruzi inh)
CC(=O)N=c1sc2c3ccccc3ccc2n1C	T cruzi inh 66
O=C1S/C(=C\c2ccccc2)C(=O)N1CC(O)Cn1c2ccccc2c2ccccc21 (configuration not stated)	T cruzi inh 57.9 (no result: NLRP3 yeast inh, Mdm2 MdmX PPI)
Nc1cc(=O)[nH]c(SCCSc2ccccc2)n1	none
C=C1C(=O)O[C@H]2C[C@]3(C)C([C@@H](OC(=O)/C(C)=C/C)[C@H]12)[C@](C)(O)CC[C@H]3O (some centres not stated)	none
COCCNC(=O)c1onc(CSc2ccc(F)c(F)c2)c1C(=O)O	none
COc1ccc2cc3cc(C(=O)NCCCN4CCOCC4)oc3nc2c1	T cruzi inh 58
CCOC(=O)c1nnn(-c2nc(N(C)C)nc(N(C)C)n2)c1C	none (no result: CSC inhib, Beta apoptosis)
Cc1ccc(NC(=O)Nc2ccon2)cc1	none (no result: CSC inhib, Beta apoptosis)
CC1=NNC(=O)/C1=C\c1cn(-c2ccccc2)nc1-c1ccccc1	Beta apoptosis 109 (no result: NLRP3 yeast inh, Mdm2 MdmX PPI)
COc1ccc(NC(=O)CN(C)CC(=O)NC(=O)NC2CCCCC2)cc1	none (no result: Calb FLC, CSC inhib, T cruzi inh)
CN1C(=O)/C(=C\c2ccccc2F)Sc2ccc(C(=O)NC3CCN(Cc4ccccc4)CC3)cc21	T cruzi inh 61 (no result: Beta apoptosis)
COc1ccc(CN2CCN(Cc3c[nH]c4ccccc34)CC2)cc1	none (no result: Calb FLC)
Clc1ccc(-c2csc3ncnc(Cl)c23)cc1	none (no result: Beta apoptosis)
